Entries after “also recorded” stand apart in the source; their conditions may differ. Read-outs that look alike come from different tables or passages of the source.
Tests used:
[1] = rats, 7 days, cited from earlier work
[2] = test system: RAR; settings: relative to 9-cis-RA and other RA; cited from earlier work
[3] = Toxicity / adverse events; format: in vivo, human
Method in brief: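 Healthy adults aged 18-65 years took one oral dose (5, 10 or 20 mg) in the morning on an empty stomach. Dose cohorts were escalated in sequence and subjects stayed 24 h as inpatients. Toxicity was assessed on day 8, with contact on day 30, and graded by NCI-CTCAE. Serum TG was taken at screening, 24 h and day 8. Dose versus TG change was tested by Jonckheere-Terpstra.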

[4] = Stability of 9cUAB30 in spiked human plasma and urine stored at -70 °C; format: in vitro ADME
Method in brief: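 Blank human plasma and urine were spiked from a 1 μg/mL stock standard to 10 and 40 ng/mL (plasma, urine) and 100 ng/mL (urine only), then held at -70 °C for 12 weeks. Samples were run in triplicate by LC-MS/MS after liquid-liquid extraction with 9-cis-RA as internal standard. LLOQ was 1.56 ng/mL.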

[5] = Single-dose pharmacokinetics of 9cUAB30 in healthy volunteers; format: in vivo, human
[6] = test system: human breast cancer cells; settings: cited from earlier work
[7] = doses significantly higher than needed for chemopreventive activity; cited from earlier work
[8] = test system: N-methyl-N-nitrosourea (MNU)-induced mammary cancer; settings: cited from earlier work; for average tumors per animal: controls 6.0
[9] = test system: colony formation; settings: 0.1 μmol/L (29 ng/mL); cited from earlier work
[10] = test system: KLF4-mediated tumor initiation; settings: cited from earlier work
[11] = test system: Human hepatocytes; settings: treatment up to 50 μmol/L; cited from earlier work
[12] = single dose 5, 10 or 20 mg, 14 subjects
[13] = single dose 5, 10 or 20 mg, all subjects n = 14

**Q.** For `CC1=C(/C=C/C(C)=C\C=C\C(C)=C\C(=O)O)C(C)(C)CCC1` [9-cis-RA, 9-cis-retinoic acid, reference compound], which “increase of serum TGs compared to untreated controls” value ([1]; 60 mg/kg of diet) is on record?
**A.** 5 fold

**Q.** What does the source list for `CC(=C/C=C/C(C)=C/C(=O)O)/C=C1\CCCc2ccccc21` [9cUAB30, (2E,4E,6Z,8E)-8-(3′,4′-Dihydro-1′(2′H)-naphthalen-1′-ylidene)-3,7-dimethyl-2,4,6-octatrienoic Acid]?
**A.** RAR-binding activity [2]: little or no RAR-binding activity; patients with grade 2 toxicity ([3]; 10-mg dose level, 6 subjects): 1; Mean TG levels ([3]; day 8, all subjects, screening 116 ± 34.8): 114 ± 44.5; change in TG levels from baseline ([3]; differences between the treatment groups 5, 10, 20 mg): not statistically significant; also recorded: did not significantly increase change in serum TGs; subjects with ≥ grade 2 toxicity ([3]; dose level 5 mg): No subjects; subjects with ≥ grade 2 toxicity ([3]; dose level 20 mg): No subjects; grade 3 or 4 toxicities [3, 12]: no grade 3 or 4 toxicities reported; patients experiencing grade 2 toxicity [3, 12]: 1; tolerability [3, 12]: well tolerated; Diarrhea, Grade II, patients (%) [3, 13]: 0; Dizziness, Grade I, patients (%) [3, 13]: 0; Elevated chloride, Grade II, patients (%) [3, 13]: 0; Elevation in cholesterol, Grade II, patients (%) [3, 13]: 0; Elevation in triglycerides, Grade II, patients (%) [3, 13]: 0; Fatigue, Grade I, patients (%) [3, 13]: 0; Headache, Grade II, patients (%) [3, 13]: 0; Nasal congestion, Grade II, patients (%) [3, 13]: 0; Nausea and vomiting, Grade I, patients (%) [3, 13]: 0; Reduced hemoglobin, Grade II, patients (%) [3, 13]: 0; stability in plasma ([4]; human plasma, −70 °C, 10 and 40 ng/mL): stable for 12 weeks; stability in urine ([4]; human urine, −70 °C, 10, 40 and 100 ng/mL): stable for 12 weeks; dose required to achieve maximal concentrations of 0.294 μg/mL ([5]; assuming 1 compartment, first-order elimination, extrapolated from 20-mg dose): 60 mg; CL renal ([5]; human, urine and plasma, po): 0.3 to 1.72 mL/min; oral availability ([5]; single oral dose, fasted healthy volunteers): orally available; effect on serum TG levels ([1]; 200 or 800 mg/kg of diet): did not affect serum TG levels; cell proliferation [6]: significant inhibition of cell proliferation; toxicity in animal models [7]: toxicity was not reported; decrease of MNU-induced mammary cancer incidence compared to controls ([8]; 200 mg/kg/d diet): 63%; average tumors per animal ([8]; 9cUAB30 150 mg/kg of diet): 4.3 tumors per animal; colony formation, % of untreated cells [9]: 62%; concentration required to prevent KLF4-mediated tumor initiation [10]: 1 µmol/L; concentration required to prevent KLF4-mediated tumor initiation ([10]; printed conversion of 1 μmol/L): 294 ng/mL; cytotoxicity [11]: no signs of cytotoxicity

**Q.** Which “average tumors per animal” value ([8]; tamoxifen 0.4 mg/kg of diet) does the source give for `CC/C(=C(\c1ccccc1)c1ccc(OCCN(C)C)cc1)c1ccccc1` [tamoxifen, reference compound] here?
**A.** 4.6 tumors per animal

From PMC3204611 (Cancer prevention research (Philadelphia, Pa.), 2010)
